Assay results collected from several papers.
pIC50, pKi: −log10 of the molar value.
Target: Carbonic anhydrase 2 (CA2, Homo sapiens, UniProt P00918)
Effect on: enzyme activity
Action: inhibitor

Compound	technique	endpoint	value
O=C(Nc1ccc2c(c1)C=CCP(=O)(O)O2)c1ccc(Br)cc1	stopped-flow	pKi	< 5.00
CC(C)c1cc2c(c(O)c1O)[C@@]13CCCC(C)(C)[C@@H]1[C@@H](O)[C@@H]2OC3=O	–	pIC50	8.24
O=C(Nc1ccc2c(c1)C=CCP(=O)(O)O2)c1ccc(Cl)cc1	stopped-flow	pKi	< 5.00
NC(=S)N/N=C1/c2ccccc2[C@@H]2[C@H]1[C@@H](c1ccccc1)[C@H](C(=O)c1ccccc1)[C@H]2c1ccccc1 (racemic)	absorbance	pIC50	5.88
N#C[Se]Cc1cc(=O)oc2cc(O)ccc12	stopped-flow	pKi	< 4.00
CC(C)c1cc2c(c(O)c1O)[C@@]13CCCC(C)(C)[C@@H]1C[C@@H]2OC3=O	–	pIC50	8.26
O=C(Nc1ccc2c(c1)C=CCP(=O)(O)O2)c1ccc([N+](=O)[O-])cc1	stopped-flow	pKi	< 5.00
NC(=S)N/N=C1/c2ccccc2[C@@H]2[C@H]1[C@@H](c1ccsc1)[C@H](C(=O)c1ccsc1)[C@H]2c1ccsc1 (racemic)	absorbance	pIC50	6.28
O=C(Nc1ccc2c(c1)C=CCP(=O)(O)O2)c1ccco1	stopped-flow	pKi	< 5.00
Cc1ccc([C@H]2[C@H](C(=O)c3cccs3)[C@@H](c3cccs3)[C@@H]3c4ccccc4/C(=N/NC(N)=S)[C@@H]32)cc1 (racemic)	absorbance	pIC50	6.25
CC(C)c1cc2c(c(O)c1O)[C@@]1(C(=O)O)CCCC(C)(C)[C@@H]1CC2	–	pKi	8.38
NC(=S)N/N=C1/c2ccccc2[C@@H]2[C@H]1[C@@H](c1ccc(C(F)(F)F)cc1)[C@H](C(=O)c1ccc(C(F)(F)F)cc1)[C@H]2c1ccc(C(F)(F)F)cc1 (racemic)	absorbance	pIC50	6.26
CC(C)c1cc2c(c(O)c1O)[C@@]13CCCC(C)(C)[C@@H]1[C@H](OC3=O)[C@H]2O	–	pKi	8.30
Cc1c(Cl)c(=O)oc2cc(OCCCC[Se]C#N)ccc12	stopped-flow	pKi	< 4.00
Cc1ccc(NC(=O)Nc2ccc3c(c2)C=CCP(=O)(O)O3)cc1	stopped-flow	pKi	< 5.00
